Results from ChEMBL document CHEMBL3044892, “Primary study on mode of action for macrocyclic fungicide candidates (7B3, D1) against Rhizoctonia solani Kuhn” (J Agric Food Chem, 2010).
In brackets after ≈: the same amount, converted by molar mass. Activity calls are given as the source filed them. The rule behind the calls is not given here.

Legend:
Rhizoctonia solani [1] = assay: Fungicidal activity against Rhizoctonia solani assessed as inhibition of intact mycelia respiration at 100 ug/mL by […]; assay type: functional
How it was run: (§1)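 Intact R. solani mycelia from 5-day PD shake culture (25 C, 150 rpm), washed, resuspended at 50 mg fresh weight mL-1 in 0.1 M phosphate buffer pH 7.2 with 2% glucose; treated with 10 or 100 μg mL-1; O2 uptake by oxygraph at 25 C before and after addition; inhibition = (R0-R1)/R0 × 100; n = 3.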

Rhizoctonia solani [2] = assay: Fungicidal activity against Rhizoctonia solani assessed as inhibition of intact mycelia respiration at 10 ug/mL by […]; assay type: functional; how it was run: as §1
Rhizoctonia solani [3] = assay: Fungicidal activity against Rhizoctonia solani assessed as disappearance of septal pore caps at 50 ug/mL by Transmission electron micrography; assay type: functional, organism-based
How it was run: (§2)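 R. solani grown 3 days on PDA with 0 or 50 μg mL-1 test compound; 5 mm hyphal tips from colony margin fixed in 4% glutaraldehyde at 4 C, then 1% osmium tetroxide, acetone-dehydrated, Epon-embedded; thin sections double-stained with uranyl acetate and lead citrate, examined by TEM versus untreated control.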

Rhizoctonia solani [4] = assay: Fungicidal activity against Rhizoctonia solani assessed as disorganized organelles and decreased in the hyphae cytoplasm at 50 ug/mL by Transmission electron micrography; assay type: functional, organism-based; how it was run: as §2
Rhizoctonia solani [5] = assay: Fungicidal activity against Rhizoctonia solani assessed as thicker hyphae and abnormally thickened walls of the septa at 50 ug/mL by Transmission electron micrography; assay type: functional, organism-based; how it was run: as §2
Rhizoctonia solani [6] = assay: Fungicidal activity against Rhizoctonia solani assessed as reduction in mycelia growth at 50 ug/mL; assay type: functional, organism-based
Rhizoctonia solani [7] = assay: Fungicidal activity against Rhizoctonia solani assessed as mycelia rough surface and formed irregular ramification or abnormal configuration at 50 ug/mL by scanning electron micrography; assay type: functional, organism-based
How it was run: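 Hyphal tips (5 mm) cut from margins of R. solani colonies grown 3 days on PDA containing 0 or 50 μg mL-1 compound; glutaraldehyde (4%, 4 C) and osmium tetroxide fixation, graded acetone dehydration, critical-point drying, gold coating; imaged by SEM at 18-20 kV accelerating voltage.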

Alternaria kikuchiana [8] = assay: Fungicidal activity against Alternaria kikuchiana Tanaka assessed as inhibition rate; assay type: functional
Sclerotinia sclerotiorum = assay: Fungicidal activity against Sclerotinia sclerotiorum assessed as inhibition rate; assay type: functional
Verticillium dahliae = assay: Fungicidal activity against Verticillium dahliae assessed as inhibition rate; assay type: functional
[9] = tested on: Colletotrichum orbiculare; assay: Fungicidal activity against Colletotrichum orbiculare assessed as inhibition rate; assay type: functional
Rhizoctonia solani [10] = assay: Fungicidal activity against Rhizoctonia solani assessed as inhibition rate; assay type: functional
Fulvia fulva = assay: Fungicidal activity against Passalora fulva Cooke Ciferri assessed as inhibition rate; assay type: functional
Botrytis cinerea = assay: Fungicidal activity against Botryotinia fuckeliana by mycelium growth rate test; assay type: functional, organism-based
Phyllosticta = assay: Fungicidal activity against Phyllospicpa physaleos Sacc., by mycelium growth rate test; assay type: functional, organism-based
Rhizoctonia solani [11] = assay: Fungicidal activity against Rhizoctonia solani by mycelium growth rate test; assay type: functional, organism-based
Alternaria kikuchiana [12] = assay: Fungicidal activity against Alternaria kikuchiana by mycelium growth rate test; assay type: functional, organism-based
Rhizoctonia solani [13] = assay: Fungicidal activity against Rhizoctonia solani assessed as prevention in cotton at 140 g/ha by field efficacy trail; assay type: functional
Rhizoctonia solani [14] = assay: Fungicidal activity against Rhizoctonia solani assessed as induction of electrolyte leakage from hyphae at 50 ug/mL by cell membrane permeability assay; assay type: functional, organism-based

| Compound | inhibition at 100 µg/mL (Rhizoctonia solani [1]) [%] | inhibition at 10 µg/mL (Rhizoctonia solani [2]) [%] | inhibition (Rhizoctonia solani [4]) | Activity (Rhizoctonia solani [5]) | inhibition (Rhizoctonia solani [6]) | inhibition (Rhizoctonia solani [7]) | also measured |
| --- | --- | --- | --- | --- | --- | --- | --- |
| F[B-](F)(F)F.O=C1CCCCCCCCCCC[NH2+]CCO1 | 3 | 1.67 | Active | Active | Active | Active | Activity (Rhizoctonia solani [3]): Active; inhibition (INH) (Alternaria kikuchiana [8]): 85.7%; inhibition (INH) (Sclerotinia sclerotiorum): 85.7%; inhibition (INH) (Verticillium dahliae): 86.9%; inhibition (INH) [9]: 73.2%; inhibition (INH) (Rhizoctonia solani [10]): 96%; inhibition (INH) (Fulvia fulva): 89.3% |
| CCCO/N=C1\CCCCCCCCCCC(=O)NCCC1 | 12.1 | 3.39 | Active | Active | Active | Active | EC50 (Botrytis cinerea): 8.6 µg/mL (≈ 27.7 µM); EC50 (Phyllosticta): 1.9 µg/mL (≈ 6.12 µM); EC50 (Rhizoctonia solani [11]): 4.6 µg/mL (≈ 14.8 µM); EC50 (Alternaria kikuchiana [12]): 1.2 µg/mL (≈ 3.86 µM); Activity (Rhizoctonia solani [13]): 64% |
| CC(C)(C)C(=O)C(Oc1ccc(Cl)cc1)n1cncn1 (stereo unspecified) |  |  |  |  |  |  | Activity (Rhizoctonia solani [14]): inactive |
| CO/C=C(/C(=O)OC)c1ccccc1Oc1cc(Oc2ccccc2C#N)ncn1 [AZOXYSTROBIN] |  | 84.9 |  |  |  |  |  |
